Experimental data as given in ChEMBL document CHEMBL1125111, “The synthesis and antibacterial activities of quinolones containing five- and six-membered heterocyclic substituents at the 7-position” (1990).
Converted amounts (≈) assume the structure as drawn.

What was measured:
Type in all cases: functional
Acinetobacter = assay: In vitro antibacterial activity against Acinetobacter CMX 669
How it was run: (§1)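 Agar dilution MIC: strains grown overnight in brain-heart infusion broth at 36 °C; test compound stock 2000 µg/mL serially diluted 2-fold into BHI agar for final 200 to 0.005 µg/mL; plates inoculated with about 10⁴ organisms, incubated 36 °C for 18 h. MIC (µg/mL) taken as lowest concentration giving no visible growth; ciprofloxacin run side by side as reference.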

Escherichia coli = assay: In vitro antibacterial activity against Escherichia coli Juhl; how it was run: as §1
Klebsiella aerogenes = assay: In vitro antibacterial activity against Enterobacter aerogenes ATCC 13048; how it was run: as §1
Pseudomonas aeruginosa [1] = assay: In vitro antibacterial activity against Pseudomonas aeruginosa 5007; how it was run: as §1
Pseudomonas aeruginosa [2] = assay: In vitro antibacterial activity against Pseudomonas aeruginosa K799/WT; how it was run: as §1
Staphylococcus aureus [3] = assay: In vitro antibacterial activity against Staphylococcus aureus 45; how it was run: as §1
Staphylococcus aureus [4] = assay: In vitro antibacterial activity against Staphylococcus aureus CMX 686B; how it was run: as §1
[5] = system: Staphylococcus epidermidis; assay: In vitro antibacterial activity against Staphylococcus epidermidis 3519; how it was run: as §1
Streptococcus agalactiae = assay: In vitro antibacterial activity against Streptococcus agalactiae CMS 508; how it was run: as §1
Staphylococcus aureus [6] = assay: In vitro antibacterial activity against Staphylococcus aureus ATCC 6538P; how it was run: as §1
Streptococcus equinus = assay: In vitro antibacterial activity against Streptococcus bovis A5169; how it was run: as §1
Enterococcus faecium = assay: In vitro antibacterial activity against Streptococcus faecium ATCC 8043; how it was run: as §1
Streptococcus pyogenes = assay: In vitro antibacterial activity against Streptococcus pyogenes 930; how it was run: as §1
Klebsiella pneumoniae = assay: In vitro antibacterial activity against Klebsiella pneumoniae 8045; how it was run: as §1
Staphylococcus aureus [7] = assay: In vitro antibacterial activity against Staphylococcus aureus A5177; how it was run: as §1

Row | SMILES | MIC (Acinetobacter) | MIC (Escherichia coli) | MIC (Klebsiella aerogenes) | MIC (Pseudomonas aeruginosa [1]) | MIC (Pseudomonas aeruginosa [2]) | MIC (Staphylococcus aureus [3]) | MIC (Staphylococcus aureus [4]) | MIC [5] | MIC (Streptococcus agalactiae) | MIC (Staphylococcus aureus [6]) | MIC (Streptococcus equinus) | MIC (Enterococcus faecium) | MIC (Streptococcus pyogenes) | MIC (Klebsiella pneumoniae) | MIC (Staphylococcus aureus [7])
1 | CCn1cc(C(=O)O)c(=O)c2cc(F)c(C3=NCCCO3)cc21 | > 100 µg/mL | 50 µg/mL (≈ 157 µM) | > 100 µg/mL | > 100 µg/mL | > 100 µg/mL | > 100 µg/mL | 50 µg/mL (≈ 157 µM) | > 100 µg/mL | > 100 µg/mL | 50 µg/mL (≈ 157 µM) | > 100 µg/mL | > 100 µg/mL | > 100 µg/mL | 25 µg/mL (≈ 78.5 µM) | > 100 µg/mL
2 | CCn1cc(C(=O)O)c(=O)c2cc(F)c(-c3coc(N)n3)cc21 | > 100 µg/mL | 50 µg/mL (≈ 158 µM) | 50 µg/mL (≈ 158 µM) | > 100 µg/mL | > 100 µg/mL | 50 µg/mL (≈ 158 µM) | 12.5 µg/mL (≈ 39.4 µM) | 50 µg/mL (≈ 158 µM) | 100 µg/mL (≈ 315 µM) | 12.5 µg/mL (≈ 39.4 µM) | > 100 µg/mL | > 100 µg/mL | 100 µg/mL (≈ 315 µM) | 25 µg/mL (≈ 78.8 µM) | 25 µg/mL (≈ 78.8 µM)
3 | CCn1cc(C(=O)O)c(=O)c2cc(F)c(-c3coc(C)n3)cc21 | 12.5 µg/mL (≈ 39.5 µM) | 6.2 µg/mL (≈ 19.6 µM) | 50 µg/mL (≈ 158 µM) | 50 µg/mL (≈ 158 µM) | 50 µg/mL (≈ 158 µM) | 3.1 µg/mL (≈ 9.8 µM) | 0.78 µg/mL (≈ 2.47 µM) | 3.1 µg/mL (≈ 9.8 µM) | 50 µg/mL (≈ 158 µM) | 1.56 µg/mL (≈ 4.93 µM) | 100 µg/mL (≈ 316 µM) | 100 µg/mL (≈ 316 µM) | 100 µg/mL (≈ 316 µM) | 3.1 µg/mL (≈ 9.8 µM) | 3.1 µg/mL (≈ 9.8 µM)
4 | CCn1cc(C(=O)O)c(=O)c2cc(F)c(C(=O)O)cc21 | > 100 µg/mL | > 100 µg/mL | > 100 µg/mL | > 100 µg/mL | > 100 µg/mL | > 100 µg/mL | > 100 µg/mL | > 100 µg/mL | > 100 µg/mL | > 100 µg/mL | > 100 µg/mL | > 100 µg/mL | > 100 µg/mL | > 100 µg/mL | > 100 µg/mL
5 | CCn1cc(C(=O)O)c(=O)c2cc(F)c(C(=O)NCCO)cc21 | > 100 µg/mL | 50 µg/mL (≈ 155 µM) | > 100 µg/mL | > 100 µg/mL | > 100 µg/mL | > 100 µg/mL | > 100 µg/mL | > 100 µg/mL | > 100 µg/mL | > 100 µg/mL | > 100 µg/mL | > 100 µg/mL | > 100 µg/mL | 50 µg/mL (≈ 155 µM) | > 100 µg/mL
6 | CCn1cc(C(=O)O)c(=O)c2cc(F)c(C3=NCCO3)cc21 | 50 µg/mL (≈ 164 µM) | 12.5 µg/mL (≈ 41.1 µM) | 12.5 µg/mL (≈ 41.1 µM) | > 100 µg/mL | > 100 µg/mL | 50 µg/mL (≈ 164 µM) | 12.5 µg/mL (≈ 41.1 µM) | 50 µg/mL (≈ 164 µM) | > 100 µg/mL | 25 µg/mL (≈ 82.2 µM) | > 100 µg/mL | > 100 µg/mL | > 100 µg/mL | 6.2 µg/mL (≈ 20.4 µM) | 25 µg/mL (≈ 82.2 µM)
7 | CCn1cc(C(=O)O)c(=O)c2cc(F)c(-c3ccc(C)o3)cc21 | 25 µg/mL (≈ 79.3 µM) | 12.5 µg/mL (≈ 39.6 µM) | 12.5 µg/mL (≈ 39.6 µM) | > 100 µg/mL | > 100 µg/mL | 1.56 µg/mL (≈ 4.95 µM) | 0.78 µg/mL (≈ 2.47 µM) | 1.56 µg/mL (≈ 4.95 µM) | 50 µg/mL (≈ 159 µM) | 1.56 µg/mL (≈ 4.95 µM) | > 100 µg/mL | > 100 µg/mL | 50 µg/mL (≈ 159 µM) | 6.2 µg/mL (≈ 19.7 µM) | 1.56 µg/mL (≈ 4.95 µM)
8 | CCn1cc(C(=O)O)c(=O)c2cc(F)c(C3=NC(C)(C)CO3)cc21 | > 100 µg/mL | > 100 µg/mL | > 100 µg/mL | > 100 µg/mL | > 100 µg/mL | 100 µg/mL (≈ 301 µM) | 12.5 µg/mL (≈ 37.6 µM) | 50 µg/mL (≈ 150 µM) | > 100 µg/mL | 25 µg/mL (≈ 75.2 µM) | > 100 µg/mL | > 100 µg/mL | > 100 µg/mL | 100 µg/mL (≈ 301 µM) | 25 µg/mL (≈ 75.2 µM)
9 | CCn1cc(C(=O)O)c(=O)c2cc(F)c(-c3cocn3)cc21 | 50 µg/mL (≈ 165 µM) | 12.5 µg/mL (≈ 41.4 µM) | 12.5 µg/mL (≈ 41.4 µM) | > 100 µg/mL | 100 µg/mL (≈ 331 µM) | 25 µg/mL (≈ 82.7 µM) | 6.2 µg/mL (≈ 20.5 µM) | 12.5 µg/mL (≈ 41.4 µM) | > 100 µg/mL | 6.2 µg/mL (≈ 20.5 µM) | > 100 µg/mL | > 100 µg/mL | > 100 µg/mL | 6.2 µg/mL (≈ 20.5 µM) | 12.5 µg/mL (≈ 41.4 µM)
10 | CCn1cc(C(=O)O)c(=O)c2cc(F)c(-c3c[nH]cn3)cc21.Cl | > 100 µg/mL | 25 µg/mL | 50 µg/mL | > 100 µg/mL | > 100 µg/mL | 50 µg/mL | 12.5 µg/mL | 50 µg/mL | 50 µg/mL | 12.5 µg/mL | > 100 µg/mL | > 100 µg/mL | 50 µg/mL | 12.5 µg/mL | 25 µg/mL
11 | O=C(O)c1cn(C2CC2)c2cc(N3CCNCC3)c(F)cc2c1=O [CIPROFLOXACIN] | 0.78 µg/mL (≈ 2.35 µM) | – | 0.05 µg/mL (≈ 0.151 µM) | 0.2 µg/mL (≈ 0.604 µM) | 0.2 µg/mL (≈ 0.604 µM) | 1.56 µg/mL (≈ 4.71 µM) | 0.2 µg/mL (≈ 0.604 µM) | 0.39 µg/mL (≈ 1.18 µM) | 0.39 µg/mL (≈ 1.18 µM) | 0.1 µg/mL (≈ 0.302 µM) | 1.56 µg/mL (≈ 4.71 µM) | 0.39 µg/mL (≈ 1.18 µM) | 0.39 µg/mL (≈ 1.18 µM) | 0.02 µg/mL (≈ 0.0604 µM) | 0.39 µg/mL (≈ 1.18 µM)
